Source: ChEMBL document CHEMBL1153783, “Synthesis and vasodilatory activity of some amide derivatives of 6-(4-carboxymethyloxyphenyl)-4,5-dihydro-3(2H)-pyridazinone” (Eur J Med Chem, 2009)

How the values were obtained:
Aorta [1] = assay: Vasodilatory activity in Wistar rat thoracic aortic ring assessed as inhibition of phenylephrine-induced contraction at 10 uM treated after phenylephrine challenge; format: functional
In short: (§1)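 Thoracic aortic rings were taken from Wistar rats of either sex (300–400 g) and held in PSS at 37 °C under O2/CO2 (95:5), equilibrated ≥90 min. Rings were precontracted with 10^-6 M phenylephrine, then given cumulative additions of 10^-8 to 10^-5 M at 30 min intervals, one compound per ring. Relaxation was read as % of initial contraction. A sigmoidal fit gave pD2 and Emax, reported as mean ± SEM of 4 or 8 experiments.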

Aorta [2] = assay: Vasodilatory activity in Wistar rat thoracic aortic ring assessed as inhibition of phenylephrine-induced contraction treated after phenylephrine challenge; format: functional, tissue-based; settings: for IC50: Rattus norvegicus, Wistar, Aorta; in short: as §1
Aorta [3] = assay: Ratio of SK&F-93741 IC50 to compound IC50 for inhibition of phenylephrine-induced contraction in Wistar rat thoracic aortic ring; format: functional
Aorta [4] = assay: Ratio of hydralazine IC50 to compound IC50 for inhibition of phenylephrine-induced contraction in Wistar rat thoracic aortic ring; format: functional

IC50 (Aorta [2]) | Compound | Emax at 10 µM (Aorta [1]) | pD2 (Aorta [2]) | Ratio IC50 (Aorta [3]) | Ratio IC50 (Aorta [4])
 | O=C1CCC(c2ccc(OCC(=O)n3ccnc3)cc2)=NN1 | 3.7% |  |  | 
 | CC1CC(=O)NN=C1c1ccc(OCC(=O)n2ccnc2)cc1 (stereo not drawn) | 32% |  |  | 
 | CN1CCN(C(=O)COc2ccc(C3=NNC(=O)CC3)cc2)CC1 | 23.9% |  |  | 
910 nM | O=C1CCC(c2ccc(OCC(=O)N3CCCCC3)cc2)=NN1 | 61.6% | 5.9 |  | 
 | O=C(COc1ccc(C2=NN(c3ccccc3)C(=O)CC2)cc1)N1CCCCC1 | 16.2% |  |  | 
 | CC1CC(=O)NN=C1c1ccc(OCC(=O)N2CCCCC2)cc1 (stereo not drawn) | 29.8% |  |  | 
 | O=C1CCC(c2ccc(OCC(=O)N3CCOCC3)cc2)=NN1 | 41.8% |  |  | 
 | CC1CC(=O)NN=C1c1ccc(OCC(=O)N2CCOCC2)cc1 (stereo not drawn) | 17.6% |  |  | 
1020 nM | O=C1CCC(c2ccc(OCC(=O)N3CCCC3)cc2)=NN1 | 52.2% | 5.9 |  | 
51 nM | O=C(COc1ccc(C2=NN(c3ccc(F)cc3)C(=O)CC2)cc1)N1CCCC1 | 61.8% | 7.2 | 1.7 | 4.5
 | CC1CC(=O)NN=C1c1ccc(OCC(=O)N2CCCC2)cc1 (stereo not drawn) | 21.7% |  |  | 
 | CC(=O)Nc1ccc(C2=NNC(=O)CC2C)cc1 (stereo not drawn) | 61.1% | 7 |  | 
 | NNc1nncc2ccccc12 [HYDRALAZINE] | 55% | 6.6 |  | 
